High-throughput results: PubChem, several laboratories
Shown are actives, neighbours in structure and some others; about 6% of the full set was active somewhere.
PTK2B oligo ant = antagonists of Pyk2 self-association, primary screen, Q293 cells, FERM NanoBiT luminescence, HTS; Protein-tyrosine kinase 2-beta (Homo sapiens), Q14289; stronger effect = lower value; z-score (the deposit names both 25 µM and 10 µM); 99,000 compounds, 0.83% hits;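 active = Z-score of -3 or lower, scaled per plate to the spread of control and sample wells; inactive = z-score above -3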;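 note: negative z-score means lost luminescence so less FERM oligomerization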
Fibroblast inh = antiproliferative effect on LL 47 fibroblasts – human, LL 47 cells, CellTiter-Glo luminescence, primary screen. LL 47 human lung fibroblast viability, ATP luminescence; stronger effect = lower value. viability, % at 10 µM. 85,000 compounds, 1.1% hits;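 active = viability at or below 50% in the single dose screen; inactive = viability above 50%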;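 note: compound exposure lasted 72 h before the ATP readout; 100% = median luminescence of untreated cell-only wells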
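Test system: LL 47 human lung fibroblasts; Quantity: 1,150 cells/well; Buffer or medium: IMEM plus 15% FBS; Dosing: tenfold compound dosing solution, DMSO at 0.1%; Timing: overnight cell rest, 72 h compound treatment at 37 °C; Detection: ATP-based CellTiter-Glo luminescent readout; Read-out basis: viability percentage against median untreated-cell control; Controls: cell-only wells, no compound.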
cytoskel mod = modifiers of F-actin cytoskeleton organization, primary screen, imaging, HUVEC, phalloidin staining, high-content imaging; HUVEC TNFa F-actin phalloidin imaging; inhibition, % at 2 µM; 91,000 compounds, 0.18% hits; AID 836, 2007;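 active = inhibition above the batch mean plus 3 SD and confirmed as a hit by visual image inspection, cut at about 30% in these data, passing the limit was not always enough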
Jurkat viability = cytotoxicity toward Jurkat T cells, primary screen, cytotoxicity control, cell-based, Jurkat E6.1, 60K MLSMR library | Jurkat E6.1 viability, ATP luminescence, 48 h | inhibition, % at 4 µM | 56,000 compounds, 1.2% hits;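 active = inhibition above the mean inhibition of all tested compounds plus 3 SD, cut at about 28% in these data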
H69AR growth 86K = proliferation blockers of H69AR lung cancer cells, primary screen, cell-based, human, 86K library | H69AR lung tumor viability, ATP luminescence, 72 h; stronger effect = lower value | viability, % at 10 µM | 85,000 compounds, 6% hits | AID 598, 2007;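 active = viability at or below 40%; inactive = viability above 40%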;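 note: multidrug resistant small cell line overexpressing MRP-1 efflux transporter; 100% = mean luminescence of untreated control wells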
HUVEC prolif 384 = inhibitors of HUVEC proliferation, primary screen, cell-based, 384-well; CellTiter-Glo luminescence, 72 h; stronger effect = lower value; viability, % at 10 µM (by protocol); 86,000 compounds, 1.1% hits; AID 648, 2007;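 active = viability at or below 30%; inactive = viability above 30%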;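 note: 100% = median luminescence of DMSO-only cell control wells on each plate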
* hit, by the source's call; · = no result given.

SMILES	PTK2B oligo ant	Fibroblast inh	cytoskel mod	Jurkat viability	H69AR growth 86K	HUVEC prolif 384
Cc1nn(-c2ccccc2)c2sc(C(=O)n3cccn3)cc12	1	92	·	-5	38*	48
O=C(CC(c1ccccc1)c1ccccc1)Nc1ccc(Cl)cn1	-0.65	85	9	·	17*	81
O=C(CNC(=O)c1ccc(Cl)cc1)NCCCn1ccnc1	-0.42	93	23	0	85	98
COc1cc(C(=O)N[C@H](C(=O)NC(C)C23CC4CC(CC(C4)C2)C3)C(C)C)cc(OC)c1OC (some centres undefined)	-0.09	48*	-5	·	42	44
CCOC(=O)C1CCCN(C(=O)Nc2ccccc2)C1 (centres undefined)	0.71	101	8	·	97	120
CCOc1ccc2nc(NC(=O)Nc3cccs3)sc2c1	·	89	·	-4	35*	60
COc1ccc(S(=O)(=O)n2ccc(-c3ccc(OCCN(C)c4ccccn4)cc3)n2)cc1	1.2	·	66*	·	·	·
CCOC(=O)c1cc(=O)cc(C(=O)OCC)o1	0.12	·	-28	8	97	97
Cc1ccc2nc(NC(=O)CN(C)S(=O)(=O)c3cccc4nsnc34)sc2c1	0.91	25*	9	11	12*	29*
CCOc1cc(N2CCOCC2)c(OCC)cc1NC(=O)c1ccc(=O)n(Cc2ccccc2)n1	·	97	·	4	58	75
Cc1ccc2[nH]c(=O)c(CN(CCc3ccccc3)C(c3nnnn3Cc3ccco3)C(C)C)cc2c1 (centres undefined)	·	·	·	5	·	·
CCOc1ccc2nc(SCC(=O)N3CCCCCC3)c(C#N)cc2c1	-2	·	7	3	38*	91
ONC(=Nc1ccc(Cl)cc1)c1ccccc1	-0.73	·	·	·	·	·
CCC1Oc2ccc(C)cc2N(CC(=O)N(Cc2cccnc2)Cc2cccc(F)c2)C1=O (centres undefined)	-1.7	90	3	·	43	87
CC(C)c1ccc(-c2c(C#N)c(N)nc(SCC(=O)N3CCCCCC3)c2C#N)cc1	·	84	·	·	60	79
CC(C)OC(=O)c1c2nc3ccccc3nc2n2c1[nH]c(=O)c1ccccc12	·	63	-10	·	33*	65
COc1ccc(C(=O)COc2ccccc2N2C(=O)C3C4C=CC(C4)C3C2=O)cc1 (centres undefined)	-0.21	99	·	·	91	102
COc1ccc(N2C(=O)CC(Sc3nc(C)c4c(n3)CCCC4)C2=O)cc1 (centres undefined)	1	81	16	30	25*	60
c1cncc(Nc2nc(-c3ccncc3)cs2)c1	-1.1	97	·	2	61	85
CCOC(=O)C1=C(O)/C(=C/c2ccc(CNC(=O)C(=O)Nc3ccc(C)cc3)o2)N=C1C	-0.71	7.4*	7	·	36*	2.3*
C=CCN(CC=C)S(=O)(=O)c1ccc2nc(NC(=O)C(C)C)sc2c1	-3	51	4	72*	14*	26*
Cc1[nH]nc2c1C(c1cccnc1)N(c1ccc(Br)cc1)C2=O (centres undefined)	-4*	93	-1	6	79	97
CC(C)C(=O)c1cn(CC(=O)N2CCCc3ccccc32)c2ccccc12	-1	96	25	·	36*	77
CCn1c(=O)c(C2=NS(=O)(=O)c3ccccc3N2)c(O)c2ccccc21	·	100	·	-2	70	89
CN1CCN(C(=O)Cn2c(=O)oc3cc(S(=O)(=O)NCc4ccccc4)ccc32)CC1	·	98	-5	-7	94	105
SMILES	PTK2B oligo ant	Fibroblast inh	cytoskel mod	Jurkat viability	H69AR growth 86K	HUVEC prolif 384
c1ccc(Cn2nnnc2C(c2cccs2)N2CCCCCC2)cc1 (centres undefined)	-1	82	6	0	22*	89
COc1cccc(C(=O)Oc2cc3c4c(c2)C(C)=CC(C)(C)N4C(=O)C3=O)c1	-0.26	·	-11	·	·	·
COc1cccc(C(=O)N(C)c2nnc(-c3ccncc3)s2)c1	0.36	104	-11	·	94	113
Cc1cccc(C)c1OCc1nnc(SCC(=O)Nc2nccs2)n1-c1ccccc1	0.51	87	2	2	20*	62
CCSC1=C(C#N)C(c2cccs2)C(C(=O)OC)=C(C)N1 (centres undefined)	-2.7	90	-21	·	69	92
COc1cccc(-c2nnc(NC(=O)c3ccc(S(=O)(=O)N4CCOCC4)cc3)o2)c1	-1.5	69	36	0	20*	15*
CSCCC(NS(=O)(=O)c1ccccc1F)C(=O)OCc1ccccc1Cl (centres undefined)	0.24	·	·	·	·	·
O=C(c1cc2ccccc2o1)c1nc2c(n1O)CCCCC2	-0.96	108	8	2	93	97
CN1CCc2nc(SCc3ccc(Cl)cc3)c(C#N)c(-c3cccs3)c2C1	·	·	-3	·	·	·
O=C(Nc1ccccc1)c1cccc(-c2nnc(-c3ccccc3)o2)c1	1	94	-6	1	26*	19*
CC(C)(C)NC(=O)CN(C(=O)CS(=O)CC(=O)Nc1ccc(F)cc1)c1ccc(Cl)cc1 (centres undefined)	0.28	107	2	11	97	110
Cn1c(NC(=O)c2cc(-c3ccc4c(c3)OCO4)nc3ccccc23)cc(=O)n(C)c1=O	-4*	81	13	6	60	79
O=c1cc(O)c2c(=O)n(-c3ccccc3)c3ccccc3c2o1	1.5	100	21	-4	12*	87
COc1cccc(C2C(C(=O)OC(C)C)=C(C)Nc3ncnn32)c1 (centres undefined)	-1.1	·	46	-7	·	·
CCOC(=O)c1oc2ccc(CNCCO)c(Cl)c2c1C	0.34	·	-6	2	·	·
NC(=O)c1ccc(Br)c(S(=O)(=O)N2CCCCC2)c1	-0.17	89	11	2	94	97
Cc1cc(C)nc(NC(=O)/C=C/c2ccccc2Cl)n1	0.56	·	40	·	·	·
Cc1ccc(-c2cc(C(F)F)n3ncc(C(=O)N4CCN(c5cccc(C)c5C)CC4)c3n2)cc1	-0.79	101	-3	·	81	81
Oc1ccc(-c2nc(-c3ccc(O)c(O)c3)cs2)cc1	-2.4	46*	·	97*	12*	34
O=C(Nc1cccc(-c2nnc(-c3ccccc3)o2)c1)C1CCCCC1	-1.6	96	-8	-2	19*	68
Cc1c(Cl)cccc1N1CC(C(=O)Nc2nccs2)CC1=O (centres undefined)	-0.48	109	29	-12	90	100
Cc1cccc(C)c1NC(=O)CSc1nc(-c2ccco2)cc(C(F)(F)F)n1	-0.67	81	1	·	30*	59
Cc1cccc(OCC(=O)O/N=C(\N)c2ccccn2)c1	-0.31	94	-28	·	100	104
Cn1cnc([N+](=O)[O-])c1Sc1ncccc1N	0.47	·	1	·	·	·
CN(C)c1ccnc(NCc2ccccc2)c1C#N	-0.87	·	8	-1	·	·
CC(C)(C)n1ncc2c(=O)n(CC(=O)NCc3ccc(F)cc3)cnc21	-0.22	84	13	54*	21*	58
